One test deals with HT-29. As to the kind of experiment: Antiproliferative activity against human HT29 cells […] by microculture tetrazolium assay. In kind it is functional, cell-based. The procedure, abridged: (§1)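 Tumor cells (ATCC) grown in RPMI 1640 with 10% fetal calf serum, 2 mM L-glutamine, penicillin/streptomycin, 10 mM HEPES pH 7.4. Continuous exposure to graded concentrations for four doubling times, then MTT added and incubated 4 h at 37 °C. Formazan dissolved in DMSO, optical density read. IC50 = concentration reducing OD by 50% versus untreated controls.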

In another test the test system is L1210. As to the kind of experiment: Antiproliferative activity against mouse L1210 cells […] by microculture tetrazolium assay. It is filed as functional, cell-based. The procedure, abridged: as §1
The target in test [1] is T1, DNA topoisomerase 1 (Homo sapiens) (UniProt P11387).
T1 sequence (whole entry): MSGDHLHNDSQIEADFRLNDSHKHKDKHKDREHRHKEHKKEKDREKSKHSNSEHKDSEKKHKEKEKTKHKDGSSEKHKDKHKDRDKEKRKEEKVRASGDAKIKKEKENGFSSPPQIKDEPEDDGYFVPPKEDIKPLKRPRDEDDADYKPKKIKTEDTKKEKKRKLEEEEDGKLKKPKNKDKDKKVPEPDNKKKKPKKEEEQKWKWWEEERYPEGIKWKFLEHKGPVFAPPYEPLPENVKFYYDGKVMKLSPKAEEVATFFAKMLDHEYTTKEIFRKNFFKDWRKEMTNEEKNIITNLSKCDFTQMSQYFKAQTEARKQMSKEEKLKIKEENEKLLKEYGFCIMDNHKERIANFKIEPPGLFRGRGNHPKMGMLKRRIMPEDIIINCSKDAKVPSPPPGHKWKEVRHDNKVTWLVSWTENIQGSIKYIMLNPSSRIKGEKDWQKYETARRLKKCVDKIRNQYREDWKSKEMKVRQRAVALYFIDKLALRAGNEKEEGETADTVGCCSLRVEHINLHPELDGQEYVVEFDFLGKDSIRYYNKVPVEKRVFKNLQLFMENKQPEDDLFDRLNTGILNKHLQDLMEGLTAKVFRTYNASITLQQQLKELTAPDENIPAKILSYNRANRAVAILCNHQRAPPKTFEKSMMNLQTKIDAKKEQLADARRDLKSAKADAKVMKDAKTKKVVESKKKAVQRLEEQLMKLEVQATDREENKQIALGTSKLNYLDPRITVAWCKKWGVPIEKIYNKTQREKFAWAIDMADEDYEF
Kind of test: Inhibition of topoisomerase 1.

In the next test the test system is A549. Kind of test: Antiproliferative activity against human A549 cells […] by microculture tetrazolium assay. It is filed as functional, cell-based. The method in brief: as §1
A further test deals with DU-145. Kind of test: Antiproliferative activity against human DU145 cells […] by microculture tetrazolium assay. In kind it is functional, cell-based. The method in brief: as §1
Test [2] deals with T1, DNA topoisomerase 1 (Homo sapiens). As to the kind of experiment: Inhibition of topoisomerase 1 upto 50 uM. The procedure, abridged: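 DNA relaxation and DNA cleavage assays with topoisomerase I, run following published procedures, with compounds up to 50 µM.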
The target of test [3] is T2, Serine/threonine-protein kinase Chk1 (Homo sapiens) (UniProt O14757).
T2 sequence (whole entry): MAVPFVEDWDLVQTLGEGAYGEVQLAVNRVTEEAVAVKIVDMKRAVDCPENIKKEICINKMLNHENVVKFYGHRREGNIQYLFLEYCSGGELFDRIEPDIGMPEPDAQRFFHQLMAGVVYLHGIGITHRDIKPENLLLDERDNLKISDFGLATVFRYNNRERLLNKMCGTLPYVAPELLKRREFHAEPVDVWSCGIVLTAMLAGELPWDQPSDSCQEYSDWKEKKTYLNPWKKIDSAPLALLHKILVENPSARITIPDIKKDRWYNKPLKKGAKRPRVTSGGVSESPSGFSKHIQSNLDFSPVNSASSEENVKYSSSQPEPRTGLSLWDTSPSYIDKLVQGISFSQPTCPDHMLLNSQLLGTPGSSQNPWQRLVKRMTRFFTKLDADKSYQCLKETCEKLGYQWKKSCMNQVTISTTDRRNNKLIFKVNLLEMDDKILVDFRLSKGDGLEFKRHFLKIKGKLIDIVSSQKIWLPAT
Kind of test: Inhibition of human Chk1 at 10 uM. The procedure, abridged: (§2)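 Chk1 from a commercial source or purified as GST–Chk1 from baculovirus-infected Sf9 cells. Assay based on a published method. Percent inhibition determined at 10 µM; IC50 determined for selected compounds.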

The target of test [4] is T3, Serine/threonine-protein kinase Chk1 (Homo sapiens, UniProt O14757).
T3 sequence (O14757 whole entry): T2 sequence (whole entry)
As to the kind of experiment: Inhibition of human Chk1. The procedure, abridged:
as §2

The species entered for another test is Homo sapiens. Kind of test: Binding affinity to DNA assessed as melting temperature.
For test [5], the target named is Proto-oncogene tyrosine-protein kinase Src (Homo sapiens) (UniProt P12931). Kind of test: Inhibition of Src tyrosine kinase at 1 uM after 20 mins.

Calls of active or inactive are those of the source. The rule behind the calls is not given here.

Chain of Proto-oncogene tyrosine-protein kinase Src (Homo sapiens) (P12931 2-536 limits assumed): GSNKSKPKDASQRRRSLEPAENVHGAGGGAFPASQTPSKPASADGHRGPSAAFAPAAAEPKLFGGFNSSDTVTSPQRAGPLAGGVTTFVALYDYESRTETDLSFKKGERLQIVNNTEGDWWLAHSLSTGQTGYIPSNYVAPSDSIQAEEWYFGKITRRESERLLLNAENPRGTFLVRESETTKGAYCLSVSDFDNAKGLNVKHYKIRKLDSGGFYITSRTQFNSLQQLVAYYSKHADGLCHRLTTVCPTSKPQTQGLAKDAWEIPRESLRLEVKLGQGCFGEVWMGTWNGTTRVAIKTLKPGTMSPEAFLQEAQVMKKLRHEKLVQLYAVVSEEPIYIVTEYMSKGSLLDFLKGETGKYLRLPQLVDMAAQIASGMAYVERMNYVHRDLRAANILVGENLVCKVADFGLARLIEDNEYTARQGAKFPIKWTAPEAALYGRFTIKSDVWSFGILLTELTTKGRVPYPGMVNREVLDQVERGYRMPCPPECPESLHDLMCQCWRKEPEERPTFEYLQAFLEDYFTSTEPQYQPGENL

For `CN1C(=O)c2c(n3ccnc3c3[nH]c4ncccc4c23)C1=O`, the 50% inhibitory concentration (IC50) is 30.6 µM with HT-29, 43.5 µM in the test with L1210, 35.6 µM with A549 and 7.4 µM in the test on DU-145. Moreover, the outcome in [1] and in [2] was inactive. In [3], this molecule showed an inhibition of 36.1%.

Regarding `O=C1NC(=O)c2c1c1c3cccnc3[nH]c1c1cccn21`, the IC50 came to 17.1 µM with HT-29; 29.2 µM in the test on L1210; 19.7 µM in the test on A549; 3.6 µM in [4]; 4.6 µM with DU-145. In addition, in [3], the inhibition stood at 76.6%.

For the molecule `CN1C(=O)c2c(n3cncc3c3c2c2cccnc2n3[C@@H]2O[C@H](CO)[C@@H](O)[C@H](O)[C@H]2O)C1=O`, the IC50 in the test with HT-29 is 52.5 µM; in the test on L1210, more than 100 µM; in the test on A549, 78.5 µM; with DU-145 it was 56.1 µM. Besides, the inhibition in test [3] stood at 15.1%.

Consider `CN1C(=O)c2c(n3cccc3c3[nH]c4ccc(OCc5ccccc5)cc4c23)C1=O`, for which the IC50 in the test on HT-29 came to 35.9 µM; in the test on L1210, 42.7 µM; with A549, 20 µM; in the test on DU-145, 22.7 µM. Besides, the outcome (in the test filed under Homo sapiens; in test [1]; in test [2]) was inactive. The inhibition in [3] is 10.3%.

Take `CN1C(=O)c2c(n3cccc3c3[nH]c4ccccc4c23)C1=O`: the IC50 in the test with HT-29 was more than 100 µM; with L1210, 33 µM; in the test with A549, more than 100 µM; with DU-145, 1.2 µM. The outcome (in the test listed under Homo sapiens; in [1]; in test [2]) was inactive.

Consider `O=C1NC(=O)c2c1c1[nH]cnc1c1[nH]c3ccccc3c21` [GRANULATIMIDE], for which the IC50 was 11.4 µM with A549, 0.08 µM in [4] and 2.8 µM with DU-145. In addition, the inhibition in test [3] was 93.9%.

Consider `O=C1NC(=O)c2c1c1c3ccccc3[nH]c1c1cccn21`, for which the results for the inhibition in test [5] and in [3] were 32.5% and 85%, respectively. Moreover, the half-maximal inhibitory concentration (IC50) with HT-29 is 3.3 µM; with L1210, 3.1 µM; in the test with A549 it was 2 µM; in test [4], 0.024 µM; in the test on DU-145, 1.4 µM. Moreover, the outcome (in the test listed under Homo sapiens; in [1]; in [2]) was inactive.

On to `CN1C(=O)c2c(c3c4ccccc4[nH]c3c3cc[nH]c23)C1=O`, for which the half-maximal inhibitory concentration (IC50) in the test with HT-29 stood at 5.9 µM; in the test with L1210, 4.9 µM; in the test on A549, 47.1 µM; in the test on DU-145 it was 1.9 µM. Also, the outcome (in the test listed under Homo sapiens; in test [1]; in test [2]) was inactive. In [3], the inhibition came to 43.1%.

Turning to `O=C1NC(=O)c2c1c1c3ccccc3[nH]c1n1cncc21` [ISOGRANULATIMIDE], the results for the IC50 (in the test on A549; in [4]; in the test on DU-145) were 18.1 µM, 0.44 µM and 13.1 µM, respectively.

For `CN1C(=O)c2c(n3ccnc3c3c2c2cccnc2n3[C@@H]2O[C@H](CO)[C@@H](O)[C@H](O)[C@H]2O)C1=O`, the IC50 in the test on HT-29 is 53 µM; with L1210, more than 100 µM; in the test with A549, 128 µM; with DU-145 it was 64.8 µM. For the same molecule, the outcome (in the test filed under Homo sapiens; in test [1]; in [2]) was inactive. This molecule also had an inhibition in [3] of 10.7%.

`CN1C(=O)c2c(n3cccc3c3[nH]c4ccc(O)cc4c23)C1=O`: the IC50 was 26.5 µM in the test on HT-29, 5.4 µM in the test with L1210 and 8.8 µM in the test on A549. The same molecule displayed an inhibition in test [3] of 54.1%.

Regarding `CN1C(=O)c2c(n3cccc3c3[nH]c4ccc(Cl)cc4c23)C1=O`, the half-maximal inhibitory concentration (IC50) in the test on HT-29 came to 63.2 µM; in the test on L1210, 41.2 µM; in the test on A549, 68.3 µM. The result (in the test listed under Homo sapiens; in [1]; in test [2]) was inactive. The molecule further had an inhibition in test [3] of 55.6%.

`O=C1NC(=O)c2c1c1c3cc(OCc4ccccc4)ccc3[nH]c1c1cccn21`: the IC50 with HT-29 amounted to 13.7 µM; with L1210 it was 27 µM; in the test on A549, 23.2 µM; in [4], 0.64 µM. Moreover, the inhibition in test [3] stood at 54.8%.

`CN1C(=O)c2c(n3cncc3c3[nH]c4ncccc4c23)C1=O`: the 50% inhibitory concentration (IC50) with HT-29 worked out at 9.7 µM; in the test with L1210, 8.8 µM; in the test on A549, 7.4 µM; with DU-145, 13.5 µM. The inhibition in [3] came out at 11.6%.

As for `CN1C(=O)c2c(n3cccc3c3[nH]c4ccc(Br)cc4c23)C1=O`, the half-maximal inhibitory concentration (IC50) is 88.3 µM in the test on HT-29, 48.7 µM in the test on L1210, 67 µM in the test with A549 and more than 100 µM in the test on DU-145. Besides, the inhibition in test [3] was 7.1%.

Consider `O=C1NC(=O)c2c1c1c3cc(O)ccc3[nH]c1c1cccn21`, for which the inhibition in test [5] was determined as 1.2%; in test [3] it was 95.8%. In addition, the concentration for half-maximal inhibition (IC50) with HT-29 is 27.8 µM; in the test on L1210, 4.5 µM; in the test on A549, 16.1 µM; in test [4], 0.016 µM; in the test on DU-145, 15.1 µM.
